This is an account of results in ChEMBL document CHEMBL1821628, “Anti-inflammatory endiandric acid analogues from the roots of Beilschmiedia tsangii” (J Nat Prod, 2011).

Assay [1] has as its target T1, Nitric oxide synthase, inducible (Mus musculus) (UniProt P29477).
T1 sequence (whole entry): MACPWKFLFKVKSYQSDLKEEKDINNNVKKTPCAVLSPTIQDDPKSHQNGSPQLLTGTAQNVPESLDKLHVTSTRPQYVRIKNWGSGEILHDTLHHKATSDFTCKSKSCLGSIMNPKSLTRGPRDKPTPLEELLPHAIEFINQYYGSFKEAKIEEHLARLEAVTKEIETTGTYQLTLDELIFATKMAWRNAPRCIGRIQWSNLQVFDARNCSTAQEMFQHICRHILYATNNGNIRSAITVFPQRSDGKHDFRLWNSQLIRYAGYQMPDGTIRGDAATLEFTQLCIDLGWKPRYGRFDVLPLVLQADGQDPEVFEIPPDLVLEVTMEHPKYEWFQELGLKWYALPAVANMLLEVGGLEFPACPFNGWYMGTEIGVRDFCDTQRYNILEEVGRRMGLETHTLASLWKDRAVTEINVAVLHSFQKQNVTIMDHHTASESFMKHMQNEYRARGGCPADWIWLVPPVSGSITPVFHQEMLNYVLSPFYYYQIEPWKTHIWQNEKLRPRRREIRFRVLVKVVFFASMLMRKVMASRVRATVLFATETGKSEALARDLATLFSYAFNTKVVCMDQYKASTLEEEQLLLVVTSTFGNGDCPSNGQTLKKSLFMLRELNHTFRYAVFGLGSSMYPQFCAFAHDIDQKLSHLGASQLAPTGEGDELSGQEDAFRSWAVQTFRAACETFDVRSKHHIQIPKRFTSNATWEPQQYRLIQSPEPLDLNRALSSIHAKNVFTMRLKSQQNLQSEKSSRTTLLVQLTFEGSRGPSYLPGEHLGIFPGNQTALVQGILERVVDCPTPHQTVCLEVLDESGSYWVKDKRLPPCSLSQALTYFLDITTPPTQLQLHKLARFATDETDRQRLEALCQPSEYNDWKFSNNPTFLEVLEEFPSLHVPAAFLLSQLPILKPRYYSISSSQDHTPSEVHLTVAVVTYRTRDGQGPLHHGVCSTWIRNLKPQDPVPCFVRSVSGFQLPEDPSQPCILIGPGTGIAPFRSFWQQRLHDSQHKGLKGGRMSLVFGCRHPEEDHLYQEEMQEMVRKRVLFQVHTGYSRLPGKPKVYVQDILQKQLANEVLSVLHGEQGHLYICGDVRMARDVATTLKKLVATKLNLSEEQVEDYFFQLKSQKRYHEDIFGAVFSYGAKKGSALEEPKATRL
As to the kind of experiment: Inhibition of iNOS in mouse RAW264.7 cells assessed as anti-inflammatory activity by measuring inhibition of LPS-induced nitric oxide production at 100 uM after 24 hrs. In kind it is cell-based. An outline of the steps:
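RAW 264.7 murine macrophages grown to confluence over 24 h, then held 4 h in serum-free DMEM. Compounds or vehicle (0.1% DMSO) were added with or without LPS (200 ng/mL) for 24 h. Supernatant nitrite was measured by Griess reagent, 10 min at room temperature, A550, against a sodium nitrite standard curve. Results are % inhibition versus vehicle plus LPS; Emax is taken at 100 μM; mean ± SE.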

The target in assay [2] is T2, Nitric oxide synthase, inducible (Mus musculus, UniProt P29477).
T2 sequence (P29477 whole entry): T1 sequence (whole entry)
As to conditions: raw264.7.

As a reminder, the Emax is the greatest response seen or fitted, relative to the assay's reference. One may read the IC50 as the concentration that inhibits the measured activity by half. Lower therefore signals higher potency. In the case of `O=C(O)[C@H]1[C@H]2C=C[C@@H]3[C@@H]1C[C@H]1[C@H](CCCc4ccc5c(c4)OCO5)[C@@H]2[C@@H]31` (relative stereo), the Emax in assay [1] is 77.9%. The same molecule returned an IC50 in assay [2] of 58.2 µM.

For the molecule `O=C(O)/C=C/[C@H]1[C@@H]2C=C[C@@H]3[C@H]1C[C@H]1[C@H](CCCCCc4ccc5c(c4)OCO5)[C@H]2[C@@H]31` (relative stereo), the Emax in assay [1] is 91.4%. In addition, in assay [2], the IC50 turned out to be 39.6 µM. As for `CC(C)CNC(=O)[C@H]1[C@H]2C=C[C@@H]3[C@@H]1C[C@H]1[C@H](CCCc4ccc5c(c4)OCO5)[C@@H]2[C@@H]31` (relative stereo), in assay [1], the Emax amounted to 72.1%. This molecule also showed an IC50 in assay [2] of 16.4 µM.

With `COc1cc([C@@H]2O[C@@H](c3cc(OC)c4c(c3)OCO4)[C@H](C)[C@H]2C)cc(OC)c1OC` (relative stereo), in assay [1], the Emax is 63.4%. Further, inhibition in assay [2] was half-maximal at 49 µM (IC50). With `COc1cc([C@@H]2O[C@@H](c3cc(OC)c4c(c3)OCO4)[C@H](C)[C@H]2C)cc2c1OCO2` (relative stereo), the Emax in assay [1] turned out to be 65.6%. For the same molecule, it took 52.5 µM to reach half-maximal inhibition in assay [2] (IC50). For the molecule `COc1cc([C@@H]2O[C@@H](c3cc(OC)c4c(c3)OCO4)[C@H](C)[C@H]2C)cc(O)c1OC` (relative stereo) [BEILSCHMINOL A], the Emax in assay [1] came out at 86.6%. This molecule also yielded an IC50 in assay [2] of 51.5 µM. With `CC(C)CNC(=O)[C@@H]1C=C[C@@H]2C[C@H]3[C@H](Cc4ccc5c(c4)OCO5)[C@H]4C=C[C@@H]1[C@@H]2[C@H]43` (relative stereo) [ENDIANDRAMIDE A], the Emax in assay [1] turned out to be 97.3%. In assay [2], this molecule yielded an IC50 of 9.59 µM. For the molecule `O=C(O)[C@@H]1C=C[C@@H]2C[C@H]3[C@H](CCCc4ccc5c(c4)OCO5)[C@H]4C=C[C@@H]1[C@@H]2[C@H]43` (relative stereo) [TSANGIBEILIN A], the Emax in assay [1] came to 96.9%. The same molecule returned an IC50 in assay [2] of 49.6 µM.

Take `O=C(O)[C@@H]1C=C[C@@H]2C[C@H]3[C@H](Cc4ccc5c(c4)OCO5)[C@H]4C=C[C@@H]1[C@@H]2[C@H]43` (relative stereo) [TSANGIBEILIN B]: the Emax in assay [1] turned out to be 96.1%. In assay [2], this molecule came in with an IC50 of 42.3 µM. Take `N=C(NCCC[C@H](N)C(=O)O)N[N+](=O)[O-]` [NITROARGININE]: the Emax in assay [1] is 43.7%. The same molecule registered an IC50 in assay [2] of 152 µM. In assay [2], `N=C(N)NN` [PIMAGEDINE] returned an IC50 of 26.5 µM.

On to `COc1cc(C(=O)O[C@@H](c2cc(OC)c(OC)c(OC)c2)[C@H](C)C(C)=O)cc(OC)c1OC` [TSANGIN C], for which the Emax in assay [1] was 85.5%. Also, 51.4 µM corresponded to half-maximal inhibition in assay [2] (IC50).
